Only some compounds are listed: those with a hit (about 6.4% of all), similar ones and a draw of the others.
Tb MetRS inh – T. brucei MetRS inhibitors, primary screen, biochemical, luminescence. 360,000 compounds, 0.4% hits. inhibition, % at 11.9 µM. methionyl-tRNA synthetase (Trypanosoma brucei brucei). purified T. brucei MetRS, ATP depletion, Kinase-Glo luminescence;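 active means inhibition above a per-plate cutoff of the control wells' mean inhibition plus 3 SD, cut at about 5.5% in these data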
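Test system – parasite MetRS enzyme · Reagent – substrates ATP, L-methionine and bulk Escherichia coli tRNA · Doses – 11.9 µM compound single dose, 0.9% DMSO · Times – 15 min enzyme-compound preincubation, 2 h reaction, 10 min detection, 25 °C · Signal – Kinase-Glo luminescence, ATP depletion format · Controls – DMSO-only wells as low control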
EBV gp42 block – Epstein-Barr virus gp42 inhibitors, primary screen, biochemical, uHTS, fluorescence polarization; Glycoprotein 42 (Epstein-Barr virus (strain AG876)), Q1HVG2; Fluorescence polarization binding assay, mP read-out; inhibition, % (tested at 21.74 µM); 220,000 compounds, 0.42% hits; AID 1085, 2008; in the data active means inhibition above about 50%
Target sequence (Q1HVG2 whole entry, looked up): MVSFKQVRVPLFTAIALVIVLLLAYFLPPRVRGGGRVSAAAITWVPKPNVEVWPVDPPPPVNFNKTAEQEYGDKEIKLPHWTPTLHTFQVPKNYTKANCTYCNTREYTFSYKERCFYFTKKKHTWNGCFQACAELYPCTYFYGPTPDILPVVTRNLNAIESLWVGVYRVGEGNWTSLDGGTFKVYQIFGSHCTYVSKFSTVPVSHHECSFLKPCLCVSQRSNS
CHOP inh – inhibitors of CHOP promoter induction, primary screen, cell-based, unfolded protein response, luciferase reporter | CHO-K1 CHOP-promoter luciferase, tunicamycin-induced, 15-18 h | inhibition, % at 10 µM | 220,000 compounds, 3.8% hits;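 active means compounds that reduced the stress-induced luciferase reporter signal by more than about 70% of percent inhibition, limit read from the data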
NR3A LBD binder – binders of NR3A ligand-binding domain, primary screen, biophysical, differential scanning fluorimetry, uHTS; Tm shift relative to glycine control, % at 25 µM; NR3A LBD differential scanning fluorimetry, Tm shift; 0% = protein alone, 100% = glycine-bound protein; Glutamate receptor ionotropic, NMDA 3A (GRIN3A) ligand-binding domain; 340,000 compounds, 2.5% hits;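 active means melting temperature shift of at least 10% of the positive control shift, at one fixed dose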
WT yeast gro inh – growth inhibition of WT strain, primary screen, mitochondrial fusion inhibitor project, WT and mutant strains, chemical genetic. AID 1362, 2008. inhibition, % at 10 µM. mitochondrial fusion phenotypic screen. 190,000 compounds, 2.1% hits; in the data active means inhibition above about 58%; tested in S. cerevisiae
MPTP inh – mitochondrial permeability transition pore inhibitors, primary screen, biochemical, isolated mouse mitochondria, absorbance; Ca2+ swelling absorbance, 30 min; inhibition, % at 10 µM; 360,000 compounds, 1.4% hits;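 active means inhibition of 50% or more, scaled per plate between neutral and stimulator controls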
Numbers stand for hits.

What do the screens show for `O=C(O)c1cccc(-n2cccc2/C=C2/NC(=O)N(c3cccc(Cl)c3)C2=O)c1`?
Tb MetRS inh: inactive; EBV gp42 block: inactive; CHOP inh: inactive; NR3A LBD binder: inactive; MPTP inh: inactive

Results for Cc1cc(NS(=O)(=O)c2ccc(CC(C)C)cc2)no1 ?
Tb MetRS inh: inactive; EBV gp42 block: inactive; CHOP inh: inactive; NR3A LBD binder: inactive; WT yeast gro inh: inactive; MPTP inh: inactive

Results for COc1ccc(NC(=O)CSc2nnnn2-c2ccc(F)cc2)cc1 ?
Tb MetRS inh: inactive; NR3A LBD binder: 13.6; MPTP inh: inactive

What do the screens show for `O=C(Nc1cccc(S(=O)(=O)c2cccc(NC(=O)c3ccco3)c2)c1)c1ccco1`?
Tb MetRS inh: inactive; EBV gp42 block: inactive; CHOP inh: inactive; NR3A LBD binder: 34.9; MPTP inh: inactive

How did CCC1=NN2C(=N)/C(=C\c3cccn3-c3ccc(C)cc3C)C(=O)N=C2S1 do in these assays?
Tb MetRS inh: inactive; EBV gp42 block: inactive; CHOP inh: inactive; NR3A LBD binder: inactive; WT yeast gro inh: 84; MPTP inh: inactive

How did O=C(C1CCC(=O)N(C2CC2)C1)N1CCN(c2cccc(Cl)c2)CC1 (configuration not stated) do in these assays?
Tb MetRS inh: inactive; NR3A LBD binder: inactive; MPTP inh: inactive

How did Cc1ccc(CN(C)C(=O)c2cccc(S(=O)(=O)N3CCN(Cc4ccccc4)CC3)c2)o1 do in these assays?
Tb MetRS inh: inactive; NR3A LBD binder: inactive; MPTP inh: inactive

How did S=C(Sc1ccc(Cl)cc1)Sc1ccc(Cl)cc1 do in these assays?
EBV gp42 block: inactive; CHOP inh: 106

How did CC(C)(C)c1ccc(NC(=O)Nc2ccc(OCC(=O)N3CCOCC3)cc2)cc1 do in these assays?
Tb MetRS inh: inactive; EBV gp42 block: inactive; CHOP inh: inactive; NR3A LBD binder: inactive; WT yeast gro inh: inactive; MPTP inh: inactive

What do the screens show for `c1ccn2cc(-c3ccc4c(c3)OCCO4)nc2c1`?
Tb MetRS inh: inactive; EBV gp42 block: inactive; CHOP inh: inactive; NR3A LBD binder: inactive; WT yeast gro inh: inactive; MPTP inh: inactive

Results for CCSc1ncc(/C=N/Nc2ccccc2)n1C ?
Tb MetRS inh: inactive; EBV gp42 block: inactive; CHOP inh: inactive; NR3A LBD binder: inactive; WT yeast gro inh: 71; MPTP inh: inactive

How did COc1ccccc1NC(=S)NC1CCCC1 do in these assays?
Tb MetRS inh: inactive; NR3A LBD binder: inactive; MPTP inh: inactive

What do the screens show for `COc1ccccc1OCC(=O)NCCNC(=O)COc1ccccc1OC`?
Tb MetRS inh: inactive; EBV gp42 block: inactive; CHOP inh: inactive; NR3A LBD binder: inactive; WT yeast gro inh: inactive; MPTP inh: inactive

What do the screens show for `O=C(Nc1ccc2c(c1)OCO2)c1cc(Cl)ccn1`?
Tb MetRS inh: inactive; NR3A LBD binder: inactive; MPTP inh: inactive

What do the screens show for `NS(=O)(=O)c1cccc(NC(=O)CCc2ccc(S(=O)(=O)N3CCOCC3)cc2)c1`?
Tb MetRS inh: inactive; NR3A LBD binder: inactive; MPTP inh: inactive

How did O=C(Nc1nc2ccc(F)cc2s1)c1cccc(S(=O)(=O)N2CCc3ccccc32)c1 do in these assays?
Tb MetRS inh: inactive; EBV gp42 block: inactive; CHOP inh: inactive; NR3A LBD binder: 14; WT yeast gro inh: inactive; MPTP inh: inactive

How did Cc1ccccc1NS(=O)(=O)c1cc(C(=O)NCCSC2CCCCC2)ccc1C do in these assays?
Tb MetRS inh: inactive; EBV gp42 block: inactive; CHOP inh: 72; NR3A LBD binder: inactive; WT yeast gro inh: inactive; MPTP inh: inactive

Results for CSCCC(NC(=O)c1cc(S(=O)(=O)N2CCOCC2)ccc1F)c1nc2ccccc2[nH]1 (configuration not stated) ?
Tb MetRS inh: inactive; NR3A LBD binder: inactive; MPTP inh: inactive

What do the screens show for `COC(=O)[C@H]1Cc2c([nH]c3ccccc23)[C@H](c2ccccc2)N1`?
Tb MetRS inh: inactive; NR3A LBD binder: 10.0; MPTP inh: inactive

What do the screens show for `COc1ccc(C(=O)C2CCCN(Cc3ccc4nonc4c3)C2)cc1OC` (configuration not stated)?
Tb MetRS inh: inactive; EBV gp42 block: inactive; CHOP inh: inactive; NR3A LBD binder: inactive; WT yeast gro inh: inactive; MPTP inh: inactive

How did CCNC(=S)N(CCc1c(C)[nH]c2ccc(Cl)cc12)Cc1ccco1 do in these assays?
Tb MetRS inh: inactive; EBV gp42 block: inactive; CHOP inh: inactive; NR3A LBD binder: inactive; WT yeast gro inh: 78; MPTP inh: inactive

What do the screens show for `C=C(C)C1CC=C(C)/C(=N\NC(=S)Nc2ccc(C)cc2)C1` (configuration not stated)?
Tb MetRS inh: inactive; EBV gp42 block: inactive; CHOP inh: inactive; NR3A LBD binder: inactive; WT yeast gro inh: 60.7; MPTP inh: inactive

What do the screens show for `Cc1cc(NC(=O)c2cc3n(n2)C(C(F)(F)F)CC(c2ccco2)N3)n(-c2ccccc2)n1` (configuration not stated)?
Tb MetRS inh: inactive; EBV gp42 block: inactive; CHOP inh: 76; NR3A LBD binder: inactive; WT yeast gro inh: inactive; MPTP inh: inactive

Results for COc1ccc(NC(=O)/C(N=Nc2cc(S(=O)(=O)Nc3ccc(OC)cc3)ccc2OC)=C(\C)O)cc1 ?
Tb MetRS inh: inactive; EBV gp42 block: inactive; CHOP inh: inactive; NR3A LBD binder: 11; WT yeast gro inh: inactive; MPTP inh: inactive

What do the screens show for `O=C(C1=C[C@H](c2csc3ccccc23)C[C@H](OCc2ccc(CO)cc2)O1)N1CCN(Cc2ccc3c(c2)OCO3)CC1`?
Tb MetRS inh: inactive; EBV gp42 block: inactive; CHOP inh: inactive; NR3A LBD binder: inactive; WT yeast gro inh: 97.7; MPTP inh: inactive

Results for O=C(O)Cn1c(O)c(C=Nc2ccccc2)sc1=S ?
Tb MetRS inh: inactive; EBV gp42 block: inactive; CHOP inh: inactive; NR3A LBD binder: inactive; WT yeast gro inh: inactive; MPTP inh: inactive

How did O=C(Nc1ccccc1O)c1ccc(NC(=O)C2CC2)cc1 do in these assays?
Tb MetRS inh: inactive; NR3A LBD binder: 23; MPTP inh: inactive

What do the screens show for `O=C(N/N=C/c1c(Nc2cccc(C(F)(F)F)c2)nc2ccccn2c1=O)c1ccccc1[N+](=O)[O-]`?
Tb MetRS inh: inactive; EBV gp42 block: inactive; CHOP inh: inactive; NR3A LBD binder: 10; WT yeast gro inh: inactive; MPTP inh: inactive

What do the screens show for `Cc1[nH]n(-c2ccccc2)c(=O)c1C(c1ccccc1[N+](=O)[O-])C(C#N)C#N` (configuration not stated)?
Tb MetRS inh: inactive; NR3A LBD binder: inactive; MPTP inh: inactive
